For experiment [1], the target named is Casein kinase I isoform gamma-1 (Homo sapiens) (UniProt Q9HCP0). The experiment is described as follows: Inhibition of CSNK1G1 assessed as residual activity at 10 uM relative to control. The method, boiled down:
(§1)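 Competition kinase-binding assay (KINOMEscan) across a non-redundant panel of 329 kinases beyond the radiometric panel; residual binding expressed relative to control.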

In experiment [2] the target is Casein kinase I isoform delta (Homo sapiens) (UniProt P48730). The experiment is described as follows: Inhibition of CSNK1D assessed as residual activity at 10 uM relative to control. The method, boiled down:
as §1

Experiment [3] deals with Casein kinase I isoform alpha-like (Homo sapiens) (UniProt Q8N752). The experiment is described as follows: Inhibition of CSNK1A1L assessed as residual activity at 10 uM relative to control. The method, boiled down:
as §1

The target in experiment [4] is Cyclin-dependent kinase 9 (Homo sapiens) (UniProt P50750). The experiment can be described thus: Inhibition of CDK9 assessed as residual activity at 10 uM relative to control.
In experiment [5] the target is Cyclin-dependent kinase 5 (Homo sapiens) (UniProt Q00535). The experiment can be described thus: Inhibition of CDK5 assessed as residual activity at 10 uM relative to control.
Experiment [6] addresses T1, Serine/threonine-protein kinase D1 (Homo sapiens) (UniProt Q15139).
T1 sequence (whole entry): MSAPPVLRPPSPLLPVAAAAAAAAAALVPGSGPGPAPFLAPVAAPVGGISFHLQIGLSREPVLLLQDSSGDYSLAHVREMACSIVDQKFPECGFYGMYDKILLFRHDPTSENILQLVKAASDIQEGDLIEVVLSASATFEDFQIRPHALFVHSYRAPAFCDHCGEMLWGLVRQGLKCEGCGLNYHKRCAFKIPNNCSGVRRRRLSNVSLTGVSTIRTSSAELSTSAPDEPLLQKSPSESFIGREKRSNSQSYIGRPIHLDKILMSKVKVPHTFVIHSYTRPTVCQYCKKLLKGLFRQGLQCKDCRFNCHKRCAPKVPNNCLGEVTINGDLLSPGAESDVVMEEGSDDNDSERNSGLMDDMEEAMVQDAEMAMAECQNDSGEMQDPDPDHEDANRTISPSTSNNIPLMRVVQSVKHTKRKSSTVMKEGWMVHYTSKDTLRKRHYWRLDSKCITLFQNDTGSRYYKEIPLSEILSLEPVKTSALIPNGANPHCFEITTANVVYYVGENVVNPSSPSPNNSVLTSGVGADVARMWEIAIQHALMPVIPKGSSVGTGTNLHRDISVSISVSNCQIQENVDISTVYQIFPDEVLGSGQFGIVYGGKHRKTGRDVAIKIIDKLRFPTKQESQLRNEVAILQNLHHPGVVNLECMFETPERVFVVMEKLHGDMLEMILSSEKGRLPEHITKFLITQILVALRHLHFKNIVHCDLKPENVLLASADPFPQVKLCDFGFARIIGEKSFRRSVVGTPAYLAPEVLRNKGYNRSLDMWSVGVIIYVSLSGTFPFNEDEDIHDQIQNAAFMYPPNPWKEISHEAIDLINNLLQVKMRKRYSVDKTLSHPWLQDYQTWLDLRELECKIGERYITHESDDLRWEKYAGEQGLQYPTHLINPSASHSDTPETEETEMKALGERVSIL
The experiment can be described thus: Inhibition of PKD1 assessed as residual activity at 1 uM.

Experiment [7] deals with Serine/threonine-protein kinase pim-1 (Homo sapiens) (UniProt P11309). The experiment is described as follows: Inhibition of PIM1 assessed as residual activity at 1 uM.
The target of experiment [8] is Mitogen-activated protein kinase 9 (Homo sapiens) (UniProt P45984). The experiment can be described thus: Inhibition of JNK2 assessed as residual activity at 1 uM. The method, boiled down:
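Radioactivity-based enzymatic activity assay of the named kinase, run as part of a 131-kinase specificity panel at the National Centre for Protein Kinase Profiling (Dundee). Residual activity was read at the stated single inhibitor concentration.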

In experiment [9] the target is Bone morphogenetic protein receptor type-1A (Homo sapiens) (UniProt P36894). The experiment is described as follows: Inhibition of BMPR1A assessed as residual activity at 10 uM relative to control.
Experiment [10] concerns the target Misshapen-like kinase 1 (Homo sapiens) (UniProt Q8N4C8). The experiment can be described thus: Inhibition of MINK1 assessed as residual activity at 10 uM.
Experiment [11] deals with Tyrosine-protein kinase ZAP-70 (Homo sapiens) (UniProt P43403). The experiment can be described thus: Inhibition of ZAP70 assessed as residual activity at 1 uM.
Experiment [12] deals with Testis-specific serine/threonine-protein kinase 1 (Homo sapiens) (UniProt Q9BXA7). The experiment can be described thus: Inhibition of TSSK1 assessed as residual activity at 1 uM.
Experiment [13] addresses T2, Mitogen-activated protein kinase kinase kinase 7 (Homo sapiens) (UniProt O43318).
T2 sequence (whole entry): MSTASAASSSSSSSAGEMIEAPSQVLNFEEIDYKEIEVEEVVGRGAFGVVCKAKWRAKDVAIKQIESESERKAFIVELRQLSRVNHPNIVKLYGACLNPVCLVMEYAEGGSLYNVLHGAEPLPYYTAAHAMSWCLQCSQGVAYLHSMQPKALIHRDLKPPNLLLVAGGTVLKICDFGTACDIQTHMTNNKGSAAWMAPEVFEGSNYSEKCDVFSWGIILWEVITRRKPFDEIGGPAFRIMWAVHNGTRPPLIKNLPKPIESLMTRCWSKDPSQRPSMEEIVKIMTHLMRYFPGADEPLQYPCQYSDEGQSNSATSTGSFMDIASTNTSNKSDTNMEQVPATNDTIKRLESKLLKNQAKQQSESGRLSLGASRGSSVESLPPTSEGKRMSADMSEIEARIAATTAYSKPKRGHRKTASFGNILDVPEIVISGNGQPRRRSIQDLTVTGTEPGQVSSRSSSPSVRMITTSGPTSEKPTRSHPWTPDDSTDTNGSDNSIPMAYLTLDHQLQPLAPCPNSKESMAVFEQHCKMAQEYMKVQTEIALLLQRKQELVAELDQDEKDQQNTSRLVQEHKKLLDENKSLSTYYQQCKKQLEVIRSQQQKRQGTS
The experiment can be described thus: Inhibition of TAK1 assessed as residual activity at 1 uM.

In experiment [14] the target is Tyrosine-protein kinase SYK (Homo sapiens) (UniProt P43405). The experiment can be described thus: Inhibition of SYK assessed as residual activity at 1 uM.
The target of experiment [15] is Phosphatidylinositol 4-phosphate 3-kinase C2 domain-containing subunit beta (Homo sapiens) (UniProt O00750). The experiment can be described thus: Inhibition of PIK3C2B assessed as residual activity at 10 uM relative to control.
Experiment [16] has as its target Platelet-derived growth factor receptor beta (Homo sapiens) (UniProt P09619). The experiment is described as follows: Inhibition of PDGFRB assessed as residual activity at 10 uM relative to control.
The target in experiment [17] is Serine/threonine-protein kinase NLK (Homo sapiens) (UniProt Q9UBE8). The experiment can be described thus: Inhibition of NLK assessed as residual activity at 10 uM relative to control.
The target in experiment [18] is Serine/threonine-protein kinase Nek6 (Homo sapiens) (UniProt Q9HC98). The experiment can be described thus: Inhibition of NEK6 assessed as residual activity at 10 uM relative to control.
Experiment [19] has as its target Myosin light chain kinase, smooth muscle (Homo sapiens) (UniProt Q15746). The experiment can be described thus: Inhibition of MYLK assessed as residual activity at 10 uM relative to control.
The target in experiment [20] is Serine/threonine-protein kinase MRCK alpha (Homo sapiens) (UniProt Q5VT25). The experiment can be described thus: Inhibition of MRCKA assessed as residual activity at 10 uM relative to control.

Sequence of Testis-specific serine/threonine-protein kinase 1 (Homo sapiens) (Q9BXA7 whole entry): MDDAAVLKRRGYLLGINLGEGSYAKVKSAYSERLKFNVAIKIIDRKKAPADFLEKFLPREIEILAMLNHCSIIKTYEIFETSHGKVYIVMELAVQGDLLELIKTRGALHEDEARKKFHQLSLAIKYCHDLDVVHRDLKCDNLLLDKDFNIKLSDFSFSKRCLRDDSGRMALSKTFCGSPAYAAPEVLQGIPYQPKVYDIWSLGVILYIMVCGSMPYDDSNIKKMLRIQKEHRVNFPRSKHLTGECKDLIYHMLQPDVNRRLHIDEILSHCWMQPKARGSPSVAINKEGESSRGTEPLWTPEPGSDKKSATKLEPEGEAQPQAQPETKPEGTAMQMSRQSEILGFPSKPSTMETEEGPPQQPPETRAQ
Sequence of Serine/threonine-protein kinase pim-1 (Homo sapiens) (P11309 whole entry, looked up): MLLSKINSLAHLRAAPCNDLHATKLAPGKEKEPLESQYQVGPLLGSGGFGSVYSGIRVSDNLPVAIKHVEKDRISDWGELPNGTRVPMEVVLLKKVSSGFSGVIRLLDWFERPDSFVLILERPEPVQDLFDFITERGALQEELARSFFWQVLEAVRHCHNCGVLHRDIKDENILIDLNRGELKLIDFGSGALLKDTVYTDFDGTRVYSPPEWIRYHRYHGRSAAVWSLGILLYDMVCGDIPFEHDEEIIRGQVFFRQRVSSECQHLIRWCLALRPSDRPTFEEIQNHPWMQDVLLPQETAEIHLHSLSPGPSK
Sequence of Casein kinase I isoform gamma-1 (Homo sapiens) (Q9HCP0 whole entry, looked up, canonical isoform): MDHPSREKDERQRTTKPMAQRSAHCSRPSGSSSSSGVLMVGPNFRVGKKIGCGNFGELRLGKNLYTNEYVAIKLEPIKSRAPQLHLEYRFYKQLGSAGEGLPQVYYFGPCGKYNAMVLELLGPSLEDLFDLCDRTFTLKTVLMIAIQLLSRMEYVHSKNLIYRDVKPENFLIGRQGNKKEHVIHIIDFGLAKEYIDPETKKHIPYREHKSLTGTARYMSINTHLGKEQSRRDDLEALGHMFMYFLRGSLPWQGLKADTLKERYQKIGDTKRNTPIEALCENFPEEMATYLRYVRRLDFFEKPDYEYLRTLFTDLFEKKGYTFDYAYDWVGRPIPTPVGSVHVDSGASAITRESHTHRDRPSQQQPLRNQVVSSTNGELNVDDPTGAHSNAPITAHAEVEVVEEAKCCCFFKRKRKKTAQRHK
Sequence of Cyclin-dependent kinase 5 (Homo sapiens) (Q00535 whole entry, looked up): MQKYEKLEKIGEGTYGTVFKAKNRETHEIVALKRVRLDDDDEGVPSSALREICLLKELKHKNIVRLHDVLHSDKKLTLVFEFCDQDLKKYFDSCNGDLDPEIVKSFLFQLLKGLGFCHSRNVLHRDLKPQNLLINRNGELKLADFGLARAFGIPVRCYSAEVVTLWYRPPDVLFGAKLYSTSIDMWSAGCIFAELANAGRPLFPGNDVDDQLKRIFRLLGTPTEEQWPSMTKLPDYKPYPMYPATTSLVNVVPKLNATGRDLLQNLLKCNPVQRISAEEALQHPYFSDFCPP
Sequence of Mitogen-activated protein kinase 9 (Homo sapiens) (P45984 whole entry, looked up): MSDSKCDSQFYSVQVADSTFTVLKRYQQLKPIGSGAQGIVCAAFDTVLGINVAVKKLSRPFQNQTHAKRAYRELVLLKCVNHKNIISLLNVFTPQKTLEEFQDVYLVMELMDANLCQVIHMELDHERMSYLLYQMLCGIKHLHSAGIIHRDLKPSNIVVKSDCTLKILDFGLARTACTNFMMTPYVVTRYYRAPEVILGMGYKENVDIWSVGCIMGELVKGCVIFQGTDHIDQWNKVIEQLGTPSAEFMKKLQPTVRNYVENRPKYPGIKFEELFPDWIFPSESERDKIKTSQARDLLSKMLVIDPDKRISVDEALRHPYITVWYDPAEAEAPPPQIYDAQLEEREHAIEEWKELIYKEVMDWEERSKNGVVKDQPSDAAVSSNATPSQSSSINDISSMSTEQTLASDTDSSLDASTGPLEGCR
Sequence of Serine/threonine-protein kinase Nek6 (Homo sapiens) (Q9HC98 whole entry): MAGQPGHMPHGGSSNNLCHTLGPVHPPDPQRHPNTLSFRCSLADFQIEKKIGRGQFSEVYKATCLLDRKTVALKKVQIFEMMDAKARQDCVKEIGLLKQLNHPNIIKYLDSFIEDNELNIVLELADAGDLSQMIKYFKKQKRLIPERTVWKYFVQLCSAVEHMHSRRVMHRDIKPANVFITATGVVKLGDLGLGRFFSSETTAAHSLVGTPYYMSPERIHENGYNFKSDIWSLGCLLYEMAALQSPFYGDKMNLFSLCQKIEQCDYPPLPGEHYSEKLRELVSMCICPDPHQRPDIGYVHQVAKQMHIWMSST
Sequence of Tyrosine-protein kinase ZAP-70 (Homo sapiens) (P43403 whole entry): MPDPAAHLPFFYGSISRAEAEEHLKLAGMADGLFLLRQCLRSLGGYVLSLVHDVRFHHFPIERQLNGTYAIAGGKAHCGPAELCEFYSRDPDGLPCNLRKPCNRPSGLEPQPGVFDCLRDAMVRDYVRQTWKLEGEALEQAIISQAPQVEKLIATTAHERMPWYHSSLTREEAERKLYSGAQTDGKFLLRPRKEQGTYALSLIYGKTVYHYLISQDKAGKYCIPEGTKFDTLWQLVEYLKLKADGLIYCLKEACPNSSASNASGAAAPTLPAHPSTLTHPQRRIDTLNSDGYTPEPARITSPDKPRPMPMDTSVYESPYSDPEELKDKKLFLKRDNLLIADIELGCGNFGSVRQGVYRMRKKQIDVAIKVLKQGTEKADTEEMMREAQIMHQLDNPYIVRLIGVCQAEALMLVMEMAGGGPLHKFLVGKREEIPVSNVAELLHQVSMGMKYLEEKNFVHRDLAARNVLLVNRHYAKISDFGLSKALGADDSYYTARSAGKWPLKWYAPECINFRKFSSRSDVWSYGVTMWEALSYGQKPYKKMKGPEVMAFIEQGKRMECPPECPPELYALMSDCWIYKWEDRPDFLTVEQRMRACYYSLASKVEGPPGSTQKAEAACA
Sequence of Platelet-derived growth factor receptor beta (Homo sapiens) (P09619 whole entry): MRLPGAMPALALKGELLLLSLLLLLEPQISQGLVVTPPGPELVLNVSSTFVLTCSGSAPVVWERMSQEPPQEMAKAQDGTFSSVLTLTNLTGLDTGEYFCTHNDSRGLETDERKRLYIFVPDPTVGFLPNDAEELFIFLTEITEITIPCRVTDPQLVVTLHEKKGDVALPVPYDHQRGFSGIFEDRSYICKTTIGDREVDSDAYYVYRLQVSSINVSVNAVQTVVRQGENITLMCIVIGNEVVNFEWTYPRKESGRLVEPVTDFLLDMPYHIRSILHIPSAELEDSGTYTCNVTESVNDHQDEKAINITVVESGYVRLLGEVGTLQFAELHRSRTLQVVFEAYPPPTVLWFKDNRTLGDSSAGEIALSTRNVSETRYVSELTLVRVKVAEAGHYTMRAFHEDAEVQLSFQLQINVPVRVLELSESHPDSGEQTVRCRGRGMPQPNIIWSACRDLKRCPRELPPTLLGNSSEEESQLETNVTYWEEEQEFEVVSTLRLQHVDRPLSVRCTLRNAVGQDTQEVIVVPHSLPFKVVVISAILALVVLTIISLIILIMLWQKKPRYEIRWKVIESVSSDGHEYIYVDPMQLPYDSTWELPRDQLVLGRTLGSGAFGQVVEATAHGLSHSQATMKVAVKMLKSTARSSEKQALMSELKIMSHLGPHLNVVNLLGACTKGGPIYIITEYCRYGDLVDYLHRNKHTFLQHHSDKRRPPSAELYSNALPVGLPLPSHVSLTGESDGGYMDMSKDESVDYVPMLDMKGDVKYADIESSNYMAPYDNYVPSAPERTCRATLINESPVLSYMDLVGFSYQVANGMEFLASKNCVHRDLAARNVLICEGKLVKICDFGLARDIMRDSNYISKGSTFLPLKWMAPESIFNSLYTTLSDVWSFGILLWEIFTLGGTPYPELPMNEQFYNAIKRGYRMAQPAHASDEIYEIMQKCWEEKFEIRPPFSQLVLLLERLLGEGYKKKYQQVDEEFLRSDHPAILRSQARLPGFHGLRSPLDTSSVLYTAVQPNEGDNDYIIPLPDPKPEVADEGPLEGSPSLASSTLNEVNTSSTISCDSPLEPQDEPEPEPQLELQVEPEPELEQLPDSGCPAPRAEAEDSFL
Sequence of Cyclin-dependent kinase 9 (Homo sapiens) (P50750 whole entry): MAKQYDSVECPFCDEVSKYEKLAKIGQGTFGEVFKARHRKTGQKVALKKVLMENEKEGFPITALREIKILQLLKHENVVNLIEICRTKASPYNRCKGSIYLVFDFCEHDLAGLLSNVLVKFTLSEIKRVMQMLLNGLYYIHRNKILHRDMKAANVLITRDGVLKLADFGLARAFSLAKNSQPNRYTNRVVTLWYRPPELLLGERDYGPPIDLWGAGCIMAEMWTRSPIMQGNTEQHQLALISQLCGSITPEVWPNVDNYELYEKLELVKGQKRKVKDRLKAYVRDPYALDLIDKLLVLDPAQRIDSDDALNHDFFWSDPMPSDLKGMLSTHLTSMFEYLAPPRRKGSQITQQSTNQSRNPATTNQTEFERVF
Sequence of Bone morphogenetic protein receptor type-1A (Homo sapiens) (P36894 whole entry): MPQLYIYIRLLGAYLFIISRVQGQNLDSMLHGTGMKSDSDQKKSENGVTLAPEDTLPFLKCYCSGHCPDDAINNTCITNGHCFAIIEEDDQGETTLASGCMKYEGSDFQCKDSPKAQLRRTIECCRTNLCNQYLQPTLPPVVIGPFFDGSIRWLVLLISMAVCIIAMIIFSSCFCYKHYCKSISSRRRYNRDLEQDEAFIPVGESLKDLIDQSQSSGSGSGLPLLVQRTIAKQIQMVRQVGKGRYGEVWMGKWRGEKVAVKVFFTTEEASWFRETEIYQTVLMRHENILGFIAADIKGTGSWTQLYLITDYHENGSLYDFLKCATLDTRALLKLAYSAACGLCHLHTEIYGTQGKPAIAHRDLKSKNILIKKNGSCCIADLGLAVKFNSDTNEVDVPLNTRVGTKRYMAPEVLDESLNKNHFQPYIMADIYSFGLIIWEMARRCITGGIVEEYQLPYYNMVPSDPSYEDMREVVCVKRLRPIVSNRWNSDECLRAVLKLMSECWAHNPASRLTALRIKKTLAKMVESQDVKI

Take `O=C(Nc1cccnc1)c1cc(-c2ccnc(F)c2)ccc1OCc1ccccc1`: the Activity in [1] was 79%; in experiment [2], 19%; in experiment [3] it was 40%; in [4], 57%; in [5] it was 70%; in experiment [6], 80%. Further, the Activity in experiment [7] was determined as 102%; in [8], 107%; in [9] it was 41%; in [10], 76%; in experiment [11], 103%; in experiment [12], 103%. Besides, the Activity worked out at 108% in experiment [13]; 115% in [14]; 42% in experiment [15]; 52% in [16]; 65% in experiment [17]; 50% in experiment [18]. Moreover, the Activity was found to be 27% in [19] and 56% in experiment [20].

The record behind these values is ChEMBL document CHEMBL2203081 (Bioorg Med Chem Lett, 2012).
